Results taken from ChEMBL document CHEMBL1148977, “Inhibitory effects of bufadienolides on interleukin-6 in MH-60 cells” (J Nat Prod, 2004).

Assays:
MH60 [1] = assay: Growth inhibition of IL-6-independent mouse MH60 cells after 72 hrs by MTT assay; assay type: functional, cell-based; settings: MH60, 72 h
Outline: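 Mouse B-cell/myeloma hybridoma MH-60 subline adapted to grow without IL-6 (rhIL-6 withdrawn gradually), kept in RPMI 1640 + 10% FCS with no rhIL-6. 0.5 × 10^4 cells/well pre-incubated 24 h at 37 °C, 5% CO2, then exposed 72 h to graded compound concentrations. MTT read-out; mean with standard errors of 3–4 experiments.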

MH60 [2] = assay: Growth inhibition of IL6-dependent mouse MH60 cells after 72 hrs by MTT assay in presence of human recombinant IL6; assay type: functional, cell-based; settings: MH60, 72 h
Outline: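 IL-6-dependent MH-60 mouse B-cell/myeloma hybridoma kept in RPMI 1640 + 10% FCS containing 0.5 ng/mL recombinant human IL-6. 0.5 × 10^4 cells/well in rhIL-6 medium pre-incubated 24 h at 37 °C, 5% CO2, then treated 72 h with graded compound concentrations. Growth by MTT; mean with standard errors of 3–4 experiments.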

Structure (SMILES)	IC50 (MH60 [1]) [µM]	IC50 (MH60 [2]) [µM]
C[C@]12CCC(=O)C[C@H]1CC[C@@H]1[C@@H]2CC[C@]2(C)[C@@H]([C@]34C=CC(=O)O[C@H]3O4)C[C@H]3O[C@]132	8.3	4.3
C[C@]12CC[C@H](O)C[C@H]1CC[C@@H]1[C@@H]2CC[C@]2(C)[C@@H](c3ccc(=O)oc3)C[C@H]3O[C@]132 [BUFOGENIN]	> 65.1	22.9
C[C@]12CCC(=O)C[C@H]1CC[C@@H]1[C@@H]2CC[C@]2(C)[C@@H]([C@@]34C=CC(=O)O[C@@H]3O4)C[C@H]3O[C@]132	4.3	1.3
C[C@]12CC[C@H](O)C[C@H]1CC[C@@H]1[C@@H]2CC[C@]2(C)[C@@H]([C@]34C=CC(=O)O[C@H]3O4)CC[C@]12O	> 62.2	> 62.2
C[C@]12CC[C@H](O)C[C@H]1CC[C@@H]1[C@@H]2CC[C@]2(C)[C@@H](c3ccc(=O)oc3)CC[C@]12O [BUFALIN]	> 64.8	31.9
CCCCC(=O)O[C@H]1CC[C@@]2(C)[C@H](CC[C@@H]3[C@@H]2CC[C@]2(C)[C@@H]([C@@]45C=CC(=O)O[C@@H]4O5)C[C@H]4O[C@]342)C1	19.1	6.4
CC(=O)O[C@H]1CC[C@@]2(C)[C@H](CC[C@@H]3[C@@H]2CC[C@]2(C)[C@@H]([C@@]45C=CC(=O)O[C@@H]4O5)C[C@H]4O[C@]342)C1	21.9	14.3
C[C@]12CC[C@H](OC=O)C[C@H]1CC[C@@H]1[C@@H]2CC[C@]2(C)[C@@H]([C@]34C=CC(=O)O[C@H]3O4)C[C@H]3O[C@]132	> 58.4	8.9
CC(=O)O[C@H]1C[C@]2(O)[C@@H]3CC[C@@H]4C[C@@H](O)CC[C@]4(C)[C@H]3CC[C@]2(C)[C@H]1c1ccc(=O)oc1 [BUFOTALIN]	> 56.2	> 56.2
CC(=O)O[C@H]1[C@H]2O[C@]23[C@@H]2CC[C@@H]4C[C@@H](O)CC[C@]4(C)[C@H]2CC[C@]3(C)[C@H]1c1ccc(=O)oc1 [CINOBUFAGIN]	> 56.3	> 56.3
CC(=O)O[C@H]1CC[C@@]2(C)[C@H](CC[C@@H]3[C@@H]2CC[C@]2(C)[C@@H](c4ccc(=O)oc4)C[C@H]4O[C@]342)C1	> 58.7	> 58.7
C[C@]12CC[C@H](O)C[C@H]1CC[C@@H]1[C@@H]2CC[C@]2(C)[C@@H]([C@@]34C=CC(=O)O[C@@H]3O4)CC[C@]12O	> 62.2	> 62.2
CC(C)(C)C(=O)O[C@H]1CC[C@@]2(C)[C@H](CC[C@@H]3[C@@H]2CC[C@]2(C)[C@@H]([C@@]45C=CC(=O)O[C@@H]4O5)C[C@H]4O[C@]342)C1	34	18.1
C[C@]12CCC(=O)C[C@H]1CC[C@@H]1[C@@H]2CC[C@]2(C)[C@@H](c3ccc(=O)oc3)C[C@H]3O[C@]132	8.4	2.4
CC(=O)O[C@H]1CC[C@@]2(C)[C@H](CC[C@@H]3[C@@H]2CC[C@]2(C)[C@@H]([C@]45C=CC(=O)O[C@H]4O5)C[C@H]4O[C@]342)C1	> 56.6	5.3
C[C@]12CC[C@H](O)C[C@H]1CC[C@@H]1[C@@H]2CC[C@]2(C)[C@@H]([C@@]34C=CC(=O)O[C@@H]3O4)C[C@H]3O[C@]132	45	18.3
C[C@]12CC[C@H](OC=O)C[C@H]1CC[C@@H]1[C@@H]2CC[C@]2(C)[C@@H](c3ccc(=O)oc3)C[C@H]3O[C@]132	> 60.7	> 60.7
CCCC(=O)O[C@H]1CC[C@@]2(C)[C@H](CC[C@@H]3[C@@H]2CC[C@]2(C)[C@@H]([C@]45C=CC(=O)O[C@H]4O5)C[C@H]4O[C@]342)C1	> 54.8	9.4
C[C@]12CC[C@H](OC=O)C[C@H]1CC[C@@H]1[C@@H]2CC[C@]2(C)[C@@H]([C@@]34C=CC(=O)O[C@@H]3O4)C[C@H]3O[C@]132	12.9	5.6
CC(=O)O[C@@H]1[C@H]2O[C@]23[C@@H]2CC[C@@H]4C[C@@H](O)CC[C@]4(C)[C@H]2CC[C@]3(C)[C@H]1[C@]12C=CC(=O)O[C@H]1O2	> 54.2	> 54.2
CC(=O)O[C@@H]1[C@H]2O[C@]23[C@@H]2CC[C@@H]4C[C@@H](O)CC[C@]4(C)[C@H]2CC[C@]3(C)[C@H]1[C@@]12C=CC(=O)O[C@@H]1O2	> 54.2	> 54.2
CC(C)(C)C(=O)O[C@H]1CC[C@@]2(C)[C@H](CC[C@@H]3[C@@H]2CC[C@]2(C)[C@@H]([C@]45C=CC(=O)O[C@H]4O5)C[C@H]4O[C@]342)C1	> 53.2	6.8
CCCCC(=O)O[C@H]1CC[C@@]2(C)[C@H](CC[C@@H]3[C@@H]2CC[C@]2(C)[C@@H]([C@]45C=CC(=O)O[C@H]4O5)C[C@H]4O[C@]342)C1	> 53.2	11.6
C[C@]12CC[C@H](O)C[C@H]1CC[C@@H]1[C@@H]2CC[C@]2(C)[C@@H]([C@]34C=CC(=O)O[C@H]3O4)C[C@H]3O[C@]132	> 62.5	24.8
CCCC(=O)O[C@H]1CC[C@@]2(C)[C@H](CC[C@@H]3[C@@H]2CC[C@]2(C)[C@@H]([C@@]45C=CC(=O)O[C@@H]4O5)C[C@H]4O[C@]342)C1	17.5	2
